Experimental findings from ChEMBL document CHEMBL5032505, “Design, Synthesis, and Activity Evaluation of Stereoconfigured Tartarate Derivatives as Potential Anti-inflammatory Agents In Vitro and In Vivo” (J Med Chem, 2021) are described below.

Assay [1] is described as follows: Inhibition of soybean LOX using arachidonic acid as substrate incubated for 5 mins. More on the design: species or system Glycine max. In a few lines:
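Soybean lipoxygenase in assay buffer, compounds at 10⁻⁴–10⁻⁸ M from DMSO stocks, triplicate. Reaction started with arachidonic acid and shaken 5 min. Chromogen added, shaken 5 min more, absorbance read at 490 nm. Blanks were buffer + AA. % inhibition computed with chromogen extinction coefficient 9.47 mM⁻¹.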

The target in assay [2] is T1, Prostaglandin G/H synthase 1 (Ovis aries, UniProt P05979).
T1 sequence (P05979 whole entry): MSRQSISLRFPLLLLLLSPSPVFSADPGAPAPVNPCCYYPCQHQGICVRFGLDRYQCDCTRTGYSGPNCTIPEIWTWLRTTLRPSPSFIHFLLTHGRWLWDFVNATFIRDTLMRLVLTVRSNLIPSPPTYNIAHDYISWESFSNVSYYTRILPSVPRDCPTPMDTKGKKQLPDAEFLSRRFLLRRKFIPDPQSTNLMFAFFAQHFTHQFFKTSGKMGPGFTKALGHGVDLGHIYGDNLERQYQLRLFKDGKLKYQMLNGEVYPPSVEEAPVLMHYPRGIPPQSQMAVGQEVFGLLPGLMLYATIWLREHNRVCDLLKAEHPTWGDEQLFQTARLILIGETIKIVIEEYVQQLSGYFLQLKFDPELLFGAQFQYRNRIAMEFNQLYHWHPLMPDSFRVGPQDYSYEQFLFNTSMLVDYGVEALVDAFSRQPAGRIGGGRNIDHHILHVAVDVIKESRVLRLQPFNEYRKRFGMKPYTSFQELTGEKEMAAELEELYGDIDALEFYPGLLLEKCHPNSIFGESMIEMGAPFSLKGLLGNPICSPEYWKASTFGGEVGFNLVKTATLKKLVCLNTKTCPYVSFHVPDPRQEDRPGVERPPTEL
Put plainly: Inhibition of ovine COX-1 using arachidonic acid as substrate preincubated for 10 mins followed by substrate addition and measured after 2 mins by EIA. In a few lines: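 COX-1 EIA run at 10⁻⁴–10⁻⁸ M in triplicate. Enzyme with heme in reaction buffer plus inhibitor, incubated 10 min at 37 °C. Boiled (3 min) enzyme served as background. Prostaglandin output quantified to give IC50.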

For assay [3], the system named is Mus musculus. In words: Analgesic activity in Swiss albino mouse assessed as inhibition of acetic acid-induced writhing at 5 mg/kg, ip administered 30 mins prior to acetic acid challenge and measured after 30 mins relative to control. It is filed as functional. In a few lines: (§1)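 Mice pretreated i.p. with indomethacin (10 mg/kg) or test compound (5 mg/kg) 30 min before 0.6% v/v acetic acid injection. Control group also received acetic acid. Animals placed in a transparent box and abdominal writhings counted for 30 min. Six animals per group, one-way ANOVA with Tukey's test, mean ± SEM.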

Assay [4] concerns Mus musculus. In words: Antiinflammatory activity in Swiss albino mouse model of carrageenan-induced paw edema assessed as reduction in paw thickness at 5 mg/kg, administered 30 mins prior to carrageenan challenge and measured upto 360 mins relative to control. It is filed as functional. More on the design: scale not given: the % may be the effect or the level left. The settings on record: time 390 min, 6.5 h. In a few lines:
(§2)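 100 μL freshly prepared 1% carrageenan injected into the subplantar hind paw, with indomethacin (10 mg/kg) or test compound given 30 min before. Dose–response arm used 0.5, 2.5, 5, 10, 20 mg/kg. Six animals per group. Paw thickness (mm) read at 15, 30, 60, 120, 180, 240, 300, 360 min. Result expressed as % decrease versus control.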
(Carrageenan injected into the paw causes an acute inflammation.)

Assay [5] deals with Prostaglandin G/H synthase 1 (Homo sapiens) (UniProt P23219). In words: Inhibition of COX1 in human whole blood assessed as reduction in calcium ionophore-stimulated TXB2 production by ELISA. It is filed as tissue-based.
Assay [6] concerns Mus musculus. In words: Analgesic activity in Swiss albino mouse assessed as inhibition of acetic acid-induced writhing at 10 mg/kg, ip administered 30 mins prior to acetic acid challenge and measured after 30 mins relative to control. The settings on record: time 60 min, 1 h. More on the design: scale not given: the % may be the effect or the level left. The format is functional. In a few lines:
as §1
(Writhing tests count abdominal constrictions after an irritant is injected.)

For assay [7], the system named is Mus musculus. Put plainly: Antiinflammatory activity in Swiss albino mouse model of carrageenan-induced paw edema assessed as reduction in paw thickness at 10 mg/kg, administered 30 mins prior to carrageenan challenge and measured upto 360 mins. It is filed as functional. More on the design: scale not given: the % may be the effect or the level left. To be noted: time 390 min, 6.5 h. In a few lines:
as §2

The source made the active and inactive calls. No cut-off for these calls is given here.

Chain of Prostaglandin G/H synthase 1 (Homo sapiens) (P23219 whole entry): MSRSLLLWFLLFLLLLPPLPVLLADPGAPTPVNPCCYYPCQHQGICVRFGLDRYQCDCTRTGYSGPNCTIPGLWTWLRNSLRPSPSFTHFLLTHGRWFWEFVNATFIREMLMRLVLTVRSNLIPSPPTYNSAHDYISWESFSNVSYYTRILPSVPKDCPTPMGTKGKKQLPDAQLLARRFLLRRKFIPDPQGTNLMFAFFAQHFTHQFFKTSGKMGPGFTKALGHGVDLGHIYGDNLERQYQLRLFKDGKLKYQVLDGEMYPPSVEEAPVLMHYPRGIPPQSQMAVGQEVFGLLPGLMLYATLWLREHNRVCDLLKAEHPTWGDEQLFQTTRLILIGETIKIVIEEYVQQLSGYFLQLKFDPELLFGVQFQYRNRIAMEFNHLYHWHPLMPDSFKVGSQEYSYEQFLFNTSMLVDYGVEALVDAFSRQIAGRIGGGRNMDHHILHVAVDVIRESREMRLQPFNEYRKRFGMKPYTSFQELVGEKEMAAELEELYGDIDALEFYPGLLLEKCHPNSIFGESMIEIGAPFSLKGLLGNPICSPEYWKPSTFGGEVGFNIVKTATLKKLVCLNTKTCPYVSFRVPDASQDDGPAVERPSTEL

As for `CCOC(=O)[C@H](OCc1cnnn1[C@@H](Cc1ccc(O)cc1)C(=O)OC)[C@@H](OCc1cnnn1[C@@H](Cc1ccc(O)cc1)C(=O)OC)C(=O)OCC`, the IC50 (commonly the concentration needed to halve the response being measured) is 0.15 µM in assay [1] and > 10 µM in assay [2]. Further, the outcome with Mus musculus [3] (time 60.0 min) was inactive.
For `CC1(C)Cc2c(-c3ccccc3)c(-c3ccc(Cl)cc3)c(CC(=O)O)n2C1` [LICOFELONE], the concentration for half-maximal inhibition (IC50) in assay [1] stood at 0.18 µM; in assay [2] it was 0.21 µM.
Consider `CCOC(=O)[C@H](O)[C@@H](OCc1cnnn1[C@@H](Cc1ccc(O)cc1)C(=O)OC)C(=O)OCC`, for which the values for the IC50 in assay [1] and in assay [2] were 12 µM and 80 µM, respectively.
Take `COC(=O)[C@H](Cc1ccc(O)cc1)n1nncc1COc1ccc2ccccc2c1-c1c(OCc2cnnn2[C@@H](Cc2ccc(O)cc2)C(=O)OC)ccc2ccccc12`: the 50% inhibitory concentration (IC50) in assay [1] is 0.6 µM; in assay [2], > 10 µM. Moreover, in the assay on Mus musculus [3] (time 60.0 min), the result was inactive.
Regarding `COC(=O)[C@H](Cc1ccccc1)n1nncc1COc1ccc2ccccc2c1-c1c(OCc2cnnn2[C@@H](Cc2ccccc2)C(=O)OC)ccc2ccccc12`, the IC50 in assay [1] turned out to be 3 µM; in assay [2], 150 µM.
In the case of `Cc1ccc(-c2cc(C(F)(F)F)nn2-c2ccc(S(N)(=O)=O)cc2)cc1` [CELECOXIB], the Activity with Mus musculus [3] (time 60 min, 1 h) was 62%; in the assay with Mus musculus [4] it was 33%.
Consider `CCOC(=O)[C@H](OCc1cnnn1[C@@H](CO)C(=O)OC)[C@@H](OCc1cnnn1[C@@H](CO)C(=O)OC)C(=O)OCC`, for which the IC50 in assay [1] came out at 1.3 µM; in assay [2] it was 54 µM. Besides, the outcome in the assay on Mus musculus [3] (time 60.0 min) was Active.
As to `COC(=O)[C@H](Cc1c[nH]c2ccccc12)n1nncc1COc1ccc2ccccc2c1-c1c(OCc2cnnn2[C@@H](Cc2c[nH]c3ccccc23)C(=O)OC)ccc2ccccc12`, the concentration for half-maximal inhibition (IC50) in assay [1] stood at 1 µM; in assay [2], 90 µM.
Consider `CCOC(=O)[C@H](OCc1cnnn1[C@@H](Cc1c[nH]c2ccccc12)C(=O)OC)[C@@H](OCc1cnnn1[C@@H](Cc1c[nH]c2ccccc12)C(=O)OC)C(=O)OCC`, for which the IC50 in assay [1] was 0.45 µM; in assay [2], > 10 µM. For the same compound, the outcome in the assay with Mus musculus [3] (time 60.0 min) was inactive.
Take `CCOC(=O)Cn1nncc1CO[C@@H](C(=O)OCC)[C@@H](O)C(=O)OCC`: the IC50 in assay [1] turned out to be 6 µM; in assay [2], 95 µM.
Taken in the same sequence, the figures for `CCOC(=O)[C@H](OCc1cnnn1[C@@H](Cc1ccccc1)C(=O)OC)[C@@H](OCc1cnnn1[C@@H](Cc1ccccc1)C(=O)OC)C(=O)OCC` were 0.09 µM and 90 µM.
`O=C(O)[C@H](OCc1cnnn1[C@@H](Cc1ccccc1)C(=O)O)[C@@H](OCc1cnnn1[C@@H](Cc1ccccc1)C(=O)O)C(=O)O`: the half-inhibitory concentration (IC50) in assay [1] stood at 0.5 µM. Moreover, the result with Mus musculus [3] (time 60.0 min) was inactive.
Regarding `CCOC(=O)[C@H](O)[C@@H](OCc1cnnn1[C@@H](CO)C(=O)OC)C(=O)OCC`, the IC50 in assay [1] is 14 µM; in assay [2], 110 µM.
Taken in the same sequence, the figures for `O=C1NC(=O)C(=Cc2cn(C[C@H](O)COc3cc(O)c4c(=O)cc(-c5ccccc5)oc4c3)c3ccccc23)C(=O)N1` were 0.0015 µM and 0.34 µM.
In the case of `CCOC(=O)[C@H](OCc1cnnn1[C@H](Cc1ccc(O)cc1)C(=O)OC)[C@@H](OCc1cnnn1[C@@H](Cc1ccc(O)cc1)C(=O)OC)C(=O)OCC`, the IC50 in assay [1] was 0.14 µM; in assay [2], > 10 µM.
On to `CCOC(=O)[C@H](O)[C@@H](OCc1cnnn1[C@@H](Cc1ccccc1)C(=O)OC)C(=O)OCC`, for which the values for the IC50 in assay [1] and in assay [2] were 8 µM and 55 µM, respectively.
`COc1ccc(-n2nc(CCC(=O)N(C)O)cc2-c2ccc(Cl)cc2)cc1` [TEPOXALIN] registered an IC50 in assay [1] of 0.15 µM.
Regarding `Cc1ccc(S(=O)(=O)n2cc(C(=O)C(=O)N[C@H](C(=O)NCC(=O)O)c3c[nH]c4ccccc34)c3ccccc32)cc1`, the IC50 in assay [1] is 0.08 µM; in assay [2], 12.9 µM.
Taken in the same sequence, the figures for `COC(=O)[C@H](CO)n1nncc1COc1ccc2ccccc2c1-c1c(OCc2cnnn2[C@@H](CO)C(=O)OC)ccc2ccccc12` were 6 µM and 86 µM.
Turning to `COc1ccc2c(c1)c(CC(=O)O)c(C)n2C(=O)c1ccc(Cl)cc1` [INDOMETHACIN], the Activity in assay [5] stood at 0.9 ng/mL; with Mus musculus [6], 55%; in the assay on Mus musculus [7], 30%.
With `COc1cc(-c2cc(C(=O)CCCOc3ccc4ccc(=O)oc4c3)nn2-c2ccccc2)cc(OC)c1OC`, the IC50 in assay [1] was 0.87 µM; in assay [2], 53.1 µM.
Taken in the same sequence, the figures for `CCOC(=O)Cn1nncc1COc1ccc2ccccc2c1-c1c(OCc2cnnn2CC(=O)OCC)ccc2ccccc12` were 11 µM and 70 µM.
As for `CCOC(=O)Cn1nncc1CO[C@@H](C(=O)OCC)[C@@H](OCc1cnnn1CC(=O)OCC)C(=O)OCC`, the IC50 is 0.3 µM in assay [1] and 60 µM in assay [2]. The result in the assay on Mus musculus [3] (time 60.0 min) was Active.
For `CC(c1cc2ccccc2s1)N(O)C(N)=O` (configuration not stated) [ZILEUTON], the IC50 in assay [1] is 0.3 µM.
